Screening data deposited in PubChem BioAssay by several laboratories.
RBBP9 inhibitor: human RBBP9 inhibitors, primary screen, biochemical, fluorescence polarization, FP-Rh probe, HTS | inhibition, % at 7.94 µM | recombinant RBBP9 | actives 0.2% (n = 220,000);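 active = inhibition above the campaign mean of all tested compounds plus 3 SD, cut at about 14% in these data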;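 also: plate controls were DMSO wells with RBBP9 for no effect and wells lacking RBBP9 protein for full effect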
Target sequence (O75884 whole entry, looked up): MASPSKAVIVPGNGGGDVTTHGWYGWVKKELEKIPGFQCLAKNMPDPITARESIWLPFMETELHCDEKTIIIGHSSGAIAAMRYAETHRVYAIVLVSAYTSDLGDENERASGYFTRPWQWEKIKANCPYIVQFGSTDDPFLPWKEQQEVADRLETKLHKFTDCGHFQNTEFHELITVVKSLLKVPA
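Measured by – fluorescence polarization · Test system – RBBP9 protein · Input – 2.5 µM RBBP9 dispensing solution, before mixing · Measure – percent inhibition from mP, scaled between DMSO and no-protein wells · Benchmarks – DMSO-treated enzyme wells and wells lacking RBBP9 · Times – preincubation 30 min plus labeling 45 min at 25 °C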
Autophagy HCS: autophagy modulators in MEF cells, primary screen, imaging, high-content, MEF GFP-LC3; actives 0.98% (n = 190,000); MEF GFP-LC3 puncta imaging; test concentration mostly 10 µM; calls only at 10 µM (by protocol);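 active = percentage of spot-positive cells more than 3 SD above its plate mean, without a fluorescence outlier flag or 80% toxicity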;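 also: spot-positive cell cutoff set from DMSO-treated cells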
Insulin prom inh: inhibitors of insulin promoter-driven GFP, primary screen, imaging, TRM-6 cells, eGFP reporter, cell count; AID 1273, 2008; actives 0.9% (n = 130,000); reporter expression induced with tamoxifen; inhibition, % at 2 µM;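 active = inhibition above the mean plus 3 SD, with well images judged a real hit on visual review, cut at about 60% in these data, passing the limit was not always enough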
PKD1 inh: inhibitors of human PKD1 kinase, biochemical, fluorescence polarization. Serine/threonine-protein kinase D1 (Homo sapiens), Q15139. actives 0.056% (n = 200,000). inhibition, % (no concentration beside the values). PKD1 kinase fluorescence polarization assay. AID 797, 2007; in the data active = inhibition above about 50%
Arbovirus anti: antivirals against arbovirus infection, primary screen, cell-based, full library, 10K replicate subset; arbovirus infection cell-based antiviral screen; inhibition, % at 10 µM; actives 0.37% (n = 200,000); in the data active = inhibition above about 30%
Insulin prom up: insulin promoter activators in MIN6 cells, imaging, high-content screening, mouse beta cells. MIN6 insulin promoter-GFP reporter; hits give high values. z-score at 5 µM. actives 0.3% (n = 190,000). AID 1625, 2009;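 active = z-score above 3 at 5 µM with at least 500 cells counted in the well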
Starred values were filed as active, the others as inactive; i = inactive; u = inconclusive; x = no result given; + = active, no number. Most compounds without a hit are left out; they make up all but 2.1% or so of the library.

SMILES | RBBP9 inhibitor | Autophagy HCS | Insulin prom inh | PKD1 inh | Arbovirus anti | Insulin prom up
CCOC(=O)c1c(NC(=O)CCC(=O)N(CC)CC)sc2c1CC(C)(C)OC2 | -1 | x | x | x | x | 0.61
O=C(NCc1ccccc1)c1ccc(Cl)nc1 | -5 | i | x | -5 | 5 | 0.16
CC(C)OC(=O)c1c(NC(=O)CCC(=O)O)sc2c1CCCCC2 | -5 | i | 67* | 4 | 4 | -0.59
CCCCCCCCCOC(=O)C(CC(=O)O)N1CCOCC1 (stereo not given) | 10 | i | 68* | -1 | 1 | x
CC(=O)/C(=N/Nc1cccc(Cl)c1)Sc1nnc(C(O)c2ccccc2)n1-c1ccccc1 (stereo not given) | -4 | i | x | 15 | 47* | 1.1
O=C1C(=O)c2ccc(-c3ccccc3)cc2-c2ccccc21 | 2 | + | 45 | 0 | -38 | u
CCc1nc(Nc2ccc3c(c2)OCCO3)c2oc3ccccc3c2n1 | -6 | i | 86* | 0 | 3 | -2
O=C1c2ccccc2C(=O)c2c1cccc2N1CCCC1 | 3 | i | 0 | 4 | -12 | 0.05
CCCS(=O)(=O)N1CCC(C(=O)N2CCCC2)CC1 | -7 | i | 21 | 0 | 8 | 0.48
CCS(=O)(=O)n1nc(-c2ccc(Cl)cc2)nc1SC | -10 | i | 72* | 2 | 4 | 0.45
CC(=O)N1CCN(Cc2nc3cc(NC(=O)Nc4ccccc4)ccc3n2C)CC1 | -4 | i | x | -3 | 0 | 0.58
Cc1cc(NC(=O)c2ccc([N+](=O)[O-])cc2)n(C)n1 | -2 | x | x | x | x | 0.29
COc1cnc(SCc2c(Cl)cccc2Cl)nc1Cl | 0 | + | -22 | -4 | 5 | x
O=C(Nc1scc(-c2cccs2)c1C(=O)O)c1cccs1 | 2 | i | 50 | -7 | 50* | x
O=C1COc2ccc(C(=O)CSc3nnc(Cc4cccs4)n3-c3ccccc3)cc2N1 | 3 | i | 71* | -2 | 2 | -0.17
COC(=O)c1ccc(/C=N/N2CCN(Cc3ccccc3Cl)CC2)cc1 | -4 | x | x | x | x | -0.46
O=C1C(c2ccnc3ccccc23)=C(O)c2ccccc21 | -2 | + | -130 | 11 | -18 | -0.95
Cc1cc(C)c(C(=O)O)c(CC(C)(C)C(=O)O)c1 | -3 | x | x | x | x | 3.1*
O=C(CCCOc1ccccc1)Nc1ncccn1 | -11 | i | 38 | -10 | 5 | -0.23
O=C(NCCOc1ccccc1)c1ccccc1NC(=O)C1CCCO1 (stereo not given) | -4 | i | x | 2 | 2 | -0.18
Cn1cc(C(=O)Nc2ccc(Cl)cc2)c(C(F)(F)F)n1 | -5 | + | x | -6 | 0 | -0.15
O=C1CCCC(c2ccccc2)N1 (stereo not given) | 2 | i | 3 | -9 | -5 | 0.56
Cc1ccc(NC2=Nc3ccccc3N3C2=Nc2c(c(C)nn2-c2ccccc2)C3c2ccc(O)c(O)c2)cc1 (stereo not given) | -26 | + | -45 | -1 | -42 | 0.49
CCOc1ccccc1N1CC(C(=O)Nc2ccc3c(c2)OCCO3)CC1=O (stereo not given) | -9 | + | x | 4 | 8 | 0.47
O=C(N/N=C/c1cc([N+](=O)[O-])c(N2CCOCC2)cc1N1CCOCC1)c1cccnc1 | 0 | i | 69* | 2 | 3 | -1.4
COc1ccccc1NC(=O)C1=C(C)NC(SCC(=O)c2ccc(C)cc2)=C(C#N)C1c1ccco1 (stereo not given) | -10 | + | 16 | 3 | 1 | 3.3*
O=[N+]([O-])c1ccc(-c2ccc(/C=N/Nc3nc(N4CCCC4)nc(N4CCCC4)n3)o2)cc1 | 7 | + | x | -5 | -14 | -0.43
O=C(NCc1ccco1)c1cccc(S(=O)(=O)N2CCCCC2)c1 | 2 | i | 25 | -4 | 6 | 0.78
CCN(CC)C(=O)c1sc2nc(-c3cccs3)cc(-c3cccs3)c2c1N | -12 | x | x | x | x | x
COc1cc(CNCCO)cc(Cl)c1OCc1ccc(Cl)cc1Cl | 0 | + | x | -8 | -44 | x
